Experimental data taken from ChEMBL document CHEMBL1926651, “Design, synthesis, antiviral and cytostatic evaluation of novel isoxazolidine nucleotide analogues with a 1,2,3-triazole linker” (Eur J Med Chem, 2012).
Activity calls are given as the source filed them. The calls are words filed in the database; no cut-off is given here.

Assays:
[1] = system: Mammalian orthoreovirus 1; assay: Antiviral activity against Reovirus-1 infected in african green monkey Vero cells assessed as inhibition of viral plaque formation at 250 uM; format: functional, organism-based
Procedure, shortened: (§1)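 Confluent host cell monolayers were inoculated with 100 CCID50 of virus in the presence of test compound at serial dilutions (250, 50, 10, … μM). Viral cytopathicity was scored once it reached completion in untreated virus-infected controls.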

[2] = system: Human betaherpesvirus 5; assay: Antiviral activity against Human cytomegalovirus AD169 infected in human HEL cells assessed as inhibition of viral plaque formation at 250 uM; format: functional, organism-based
[3] = system: HEL; assay: Cytotoxicity against human HEL cells assessed as change in cell morphology up to 100 uM; format: cell-based
Procedure, shortened: (§2)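 Uninfected host-cell cultures were examined under the microscope. MCC was taken as the lowest compound concentration producing a detectable alteration of normal cell morphology, assessed at concentrations up to 100 μM.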

[4] = system: Vero; assay: Cytotoxicity against african green monkey Vero cells assessed as change in cell morphology up to 100 uM; format: cell-based; conditions: chlorocebus sabaeus; procedure, shortened: as §2
[5] = system: Feline coronavirus; assay: Antiviral activity against Feline coronavirus infected in CrFK cells assessed as inhibition of viral plaque formation at 250 uM; format: functional, organism-based; procedure, shortened: as §1
[6] = system: Human alphaherpesvirus 3; assay: Antiviral activity against thymidine kinase-deficient Varicella Zoster virus 07/1 infected in human HEL cells assessed as inhibition of viral plaque formation at 250 uM; format: functional, organism-based
[7] = system: HeLa; assay: Cytotoxicity against human HeLa cells assessed as change in cell morphology up to 100 uM; format: cell-based; procedure, shortened: as §2
[8] = system: Coxsackievirus B4; assay: Antiviral activity against Coxsackievirus B4 infected in human HeLa cells assessed as inhibition of viral plaque formation at 250 uM; format: functional, organism-based; procedure, shortened: as §1
[9] = system: Respiratory syncytial virus; assay: Antiviral activity against Respiratory syncytial virus infected in human HeLa cells assessed as inhibition of viral plaque formation at 250 uM; format: functional, organism-based; procedure, shortened: as §1
[10] = system: HEL; assay: Cytotoxicity against human HEL cells 3 days by coulter counting; format: functional; conditions: 72 h
Procedure, shortened: (§3)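 Cells were suspended at 300,000–500,000 cells/mL and added 1:1 to compound dilutions. Incubation was at 37 °C, 2 days for L1210 and 3 days for CEM, HeLa and HEL. Cells were counted with a Coulter counter. CC50 is the concentration inhibiting cell proliferation by 50%.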

[11] = system: Human alphaherpesvirus 1; assay: Antiviral activity against Herpes simplex virus 1 KOS infected in human HEL cells assessed as inhibition of viral plaque formation at 250 uM; format: functional, organism-based; procedure, shortened: as §1
[12] = system: Vesicular stomatitis virus; assay: Antiviral activity against Vesicular stomatitis virus infected in human HEL cells assessed as inhibition of viral plaque formation at 250 uM; format: functional, organism-based; procedure, shortened: as §1
[13] = system: Human alphaherpesvirus 1; assay: Antiviral activity against thymidine kinase-deficient acv-resistant Herpes simplex virus 1 KOS infected in human HEL cells assessed as inhibition of viral plaque formation at 250 uM; format: functional, organism-based
[14] = system: Human respirovirus 3; assay: Antiviral activity against Parainfluenza-3 virus infected in african green monkey Vero cells assessed as inhibition of viral plaque formation at 250 uM; format: functional, organism-based; procedure, shortened: as §1
[15] = system: Human immunodeficiency virus 1; assay: Antiviral activity against Human immunodeficiency virus 1 infected in human CEM cells assessed as inhibition of virus-induced giant cell formation after 4 days by microscopic analysis; format: functional, organism-based; conditions: CCRF-CEM
Procedure, shortened: (§4)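 CEM cells at about 3 × 10⁵ cells/cm³ were infected with 100 CCID50/mL of HIV-1(IIIB) or HIV-2(ROD), then seeded into wells holding test compound dilutions. After 4 days at 37 °C, virus-induced giant cell formation was scored microscopically.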

[16] = system: Human betaherpesvirus 5; assay: Antiviral activity against Human cytomegalovirus Davis infected in human HEL cells assessed as inhibition of viral plaque formation at 250 uM; format: functional, organism-based
[17] = system: CCRF-CEM; assay: Cytotoxicity against human CEM cells 3 days by coulter counting; format: functional; conditions: 72 h; procedure, shortened: as §3
[18] = system: Human alphaherpesvirus 3; assay: Antiviral activity against thymidine kinase-positive Varicella Zoster virus Oka infected in human HEL cells assessed as inhibition of viral plaque formation at 250 uM; format: functional, cell-based; conditions: strain Oka vaccine
[19] = system: MDCK; assay: Cytotoxicity against MDCK cells assessed as change in cell morphology up to 100 uM; format: cell-based, Canis lupus familiaris; conditions: dog; procedure, shortened: as §2
[20] = system: Punta Toro virus; assay: Antiviral activity against Punta Toro virus infected in african green monkey Vero cells assessed as inhibition of viral plaque formation at 250 uM; format: functional, organism-based
[21] = system: Sindbis virus; assay: Antiviral activity against Sindbis virus infected in african green monkey Vero cells assessed as inhibition of viral plaque formation at 250 uM; format: functional, organism-based; procedure, shortened: as §1
[22] = system: Coxsackievirus B4; assay: Antiviral activity against Coxsackievirus B4 infected in african green monkey Vero cells assessed as inhibition of viral plaque formation at 250 uM; format: functional, organism-based; procedure, shortened: as §1
[23] = system: L1210; assay: Cytotoxicity against mouse L1210 cells 2 days by coulter counting; format: functional; conditions: L1210, 48 h; procedure, shortened: as §3
[24] = system: Felid alphaherpesvirus 1; assay: Antiviral activity against Felid herpesvirus 1 infected in CrFK cells assessed as inhibition of viral plaque formation at 250 uM; format: functional, organism-based; procedure, shortened: as §1
[25] = system: Human immunodeficiency virus 2; assay: Antiviral activity against Human immunodeficiency virus 2 infected in human CEM cells assessed as inhibition of virus-induced giant cell formation after 4 days by microscopic analysis; format: functional, organism-based; conditions: CCRF-CEM; procedure, shortened: as §4
[26] = system: HeLa; assay: Cytotoxicity against human HeLa cells 3 days by coulter counting; format: functional; conditions: 72 h; procedure, shortened: as §3
[27] = Cytotoxicity against CRFK cells assessed as change in cell morphology up to 100 uM; format: cell-based, Felis catus; conditions: cat; procedure, shortened: as §2
[28] = system: Vaccinia virus; assay: Antiviral activity against Vaccinia virus infected in human HEL cells assessed as inhibition of viral plaque formation at 250 uM; format: functional, organism-based; conditions: Orthopoxvirus vaccinia; procedure, shortened: as §1
[29] = system: Vesicular stomatitis virus; assay: Antiviral activity against Vesicular stomatitis virus infected in human Hela cells assessed as inhibition of viral plaque formation at 250 uM; format: functional, organism-based
[30] = system: Human alphaherpesvirus 2; assay: Antiviral activity against Herpes simplex virus 2 G infected in human HEL cells assessed as inhibition of viral plaque formation at 250 uM; format: functional, organism-based; conditions: strain G

SMILES	Activity [1]	Activity [2]	Activity [5]	Activity [6]	Activity [8]	Activity [9]	CC50 [10] [µM]	Activity [11]	Activity [12]	Activity [13]	Activity [14]	Activity [15]	Activity [16]	CC50 [17] [µM]	Activity [18]	Activity [20]	Activity [21]	Activity [22]	CC50 [23] [µM]	Activity [24]	further results
CCOP(=O)(OCC)[C@@H]1C[C@@H](n2cc(-c3ccccc3)nn2)ON1C (racemic)	inactive	inactive	inactive	inactive	inactive	inactive	40	inactive	inactive	inactive	inactive	inactive	inactive	> 250	inactive	inactive	inactive	inactive	> 250	inactive	Activity [3]: Non-toxic; Activity [4]: Non-toxic; Activity [7]: Non-toxic; Activity [19]: Non-toxic; Activity [25]: inactive; CC50 [26]: > 250 µM; Activity [27]: Non-toxic; Activity [28]: inactive; Activity [29]: inactive; Activity [30]: inactive
CCOP(=O)(OCC)[C@@H]1C[C@@H](n2cc(-c3cccc(F)c3)nn2)ON1C (racemic)	inactive	inactive	inactive	inactive	inactive	inactive	40	inactive	inactive	inactive	inactive	inactive	inactive	> 250	inactive	inactive	inactive	inactive	≥ 250	inactive	Activity [3]: Non-toxic; Activity [4]: Non-toxic; Activity [7]: Non-toxic; Activity [19]: Non-toxic; Activity [25]: inactive; CC50 [26]: ≥ 250 µM; Activity [27]: Non-toxic; Activity [28]: inactive; Activity [29]: inactive; Activity [30]: inactive
CCOP(=O)(OCC)[C@@H]1C[C@@H](n2cc(-c3ccc(F)cc3F)nn2)ON1C (racemic)	inactive	inactive	inactive	inactive	inactive	inactive	59	inactive	inactive	inactive	inactive	inactive	inactive	≥ 250	inactive	inactive	inactive	inactive	131	inactive	Activity [3]: Non-toxic; Activity [4]: Non-toxic; Activity [7]: Non-toxic; Activity [19]: Non-toxic; Activity [25]: inactive; CC50 [26]: 162 µM; Activity [27]: Non-toxic; Activity [28]: inactive; Activity [29]: inactive; Activity [30]: inactive
CCOP(=O)(OCC)[C@@H]1C[C@@H](n2cc(-c3ccccn3)nn2)ON1C (racemic)	inactive	inactive	inactive	inactive	inactive	inactive	62	inactive	inactive	inactive	inactive	inactive	inactive	> 250	inactive	inactive	inactive	inactive	≥ 250	inactive	Activity [3]: Non-toxic; Activity [4]: Non-toxic; Activity [7]: Non-toxic; Activity [19]: Non-toxic; Activity [25]: inactive; CC50 [26]: > 250 µM; Activity [27]: Non-toxic; Activity [28]: inactive; Activity [29]: inactive; Activity [30]: inactive
CCOP(=O)(OCC)[C@@H]1C[C@@H](n2cc(-c3ccccc3F)nn2)ON1C (relative stereo)	inactive	inactive	inactive	inactive	inactive	inactive	73	inactive	inactive	inactive	inactive	inactive	inactive	> 250	inactive	inactive	inactive	inactive	120	inactive	Activity [3]: Non-toxic; Activity [4]: Non-toxic; Activity [7]: Non-toxic; Activity [19]: Non-toxic; Activity [25]: inactive; CC50 [26]: 202 µM; Activity [27]: Non-toxic; Activity [28]: inactive; Activity [29]: inactive; Activity [30]: inactive
CCOP(=O)(OCC)[C@@H]1C[C@H](n2cc(Cn3cnc4c(N)ncnc43)nn2)ON1C (relative stereo)	inactive	inactive	inactive	inactive	inactive	inactive	> 100	inactive	inactive	inactive	inactive	inactive	inactive	> 250	inactive	inactive	inactive	inactive	147	inactive	Activity [25]: inactive; CC50 [26]: ≥ 250 µM; Activity [28]: inactive; Activity [29]: inactive; Activity [30]: inactive
CCOP(=O)(OCC)[C@@H]1C[C@H](n2cc(C(=O)OC)nn2)ON1C (relative stereo)	inactive	inactive	inactive	inactive	inactive	inactive	> 100	inactive	inactive	inactive	inactive	inactive	inactive	> 250	inactive	inactive	inactive	inactive	166	inactive	Activity [25]: inactive; CC50 [26]: > 250 µM; Activity [28]: inactive; Activity [29]: inactive; Activity [30]: inactive
